Source: ChEMBL document CHEMBL2157922, “Synthesis and antifungal activity of diverse C-2 pyridinyl and pyridinylvinyl substituted quinolines” (2012)
≈ marks a conversion by molar mass, not a printed value.

Assays:
Candida albicans [1] = assay: Antifungal activity against Candida albicans CCC 128 after 48 hrs by broth microdilution technique; assay type: functional; conditions: CCC 128, 48 h
Candida tropicalis = assay: Antifungal activity against Candida tropicalis CCC 131 after 48 hrs by broth microdilution technique; assay type: functional; conditions: CCC 131, 48 h
[2] = test system: Trichophyton mentagrophytes; assay: Antifungal activity against Trichophyton mentagrophytes ATCC 9972 after 48 hrs by broth microdilution technique; assay type: functional; conditions: ATCC 9972, 48 h
Outline: (§1)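 Moulds and dermatophytes were run by CLSI broth microdilution in MOPS-buffered RPMI-1640 at pH 7.0. Aspergillus was incubated at 30 °C and dermatophytes at 28–30 °C, in a moist, dark chamber. MIC100, the lowest concentration with no visible growth, was read visually at a time set by growth of the control fungus.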

Candida albicans [3] = assay: Antifungal activity against Candida albicans CCC 127 after 48 hrs by broth microdilution technique; assay type: functional; conditions: CCC 127, 48 h
Candida albicans [4] = assay: Antifungal activity against Candida albicans ATCC 10231 at 15.6 ug/ml after 24 hrs; assay type: functional; conditions: ATCC 10231, 24 h
Outline: (§2)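 C. albicans was grown in 96-well RPMI-1640 broth microdilution with compound wells diluted from DMSO stocks. Growth wells with matched DMSO and sterility wells were included. After 24 h at 30 °C in a moist, dark chamber, OD405 was read. % inhibition = 100 − (CTW − SCW)/(GCW − SCW) OD, done in duplicate.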

Nakaseomyces glabratus = assay: Antifungal activity against Candida glabrata CCC 115 after 48 hrs by broth microdilution technique; assay type: functional; conditions: CCC 115, 48 h
Trichophyton rubrum = assay: Antifungal activity against Trichophyton rubrum CCC 113 after 48 hrs by broth microdilution technique; assay type: functional; conditions: CCC 113, 48 h
Candida albicans [5] = assay: Antifungal activity against Candida albicans CCC 130 after 48 hrs by broth microdilution technique; assay type: functional; conditions: CCC 130, 48 h
Cryptococcus neoformans [6] = assay: Antifungal activity against Cryptococcus neoformans IM 983040 after 48 hrs by broth microdilution technique; assay type: functional; conditions: IM 983040, 48 h
Outline: (§3)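 C. neoformans was tested by 96-well RPMI-1640 microdilution, with DMSO-matched growth and sterility control wells. Plates were incubated 48 h at 30 °C in a moist, dark chamber and read at OD405. % inhibition = 100 − (CTW − SCW)/(GCW − SCW), in duplicate. For the clinical isolates, MIC80 and MIC50 are the lowest concentrations giving 80% and 50% inhibition.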

Saccharomyces cerevisiae = assay: Antifungal activity against Saccharomyces cerevisiae ATCC 9763 after 48 hrs by broth microdilution technique; assay type: functional; conditions: ATCC 9763, 48 h
Outline: (§4)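 Yeasts were tested by CLSI broth microdilution in RPMI-1640 buffered to pH 7.0 with MOPS, with compound from 250 down to 0.98 in DMSO stocks. Trays were held at 30 °C in a moist, dark chamber. MIC100, the lowest concentration giving total visual inhibition against the growth control, was read by eye at 48 h.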

Pichia kudriavzevii = assay: Antifungal activity against Candida krusei CCC 117 after 48 hrs by broth microdilution technique; assay type: functional; conditions: CCC 117, 48 h
Aspergillus niger = assay: Antifungal activity against Aspergillus niger ATCC 9029 after 48 hrs by broth microdilution technique; assay type: functional; conditions: ATCC 9029, 48 h; outline: as §1
Aspergillus fumigatus = assay: Antifungal activity against Aspergillus fumigatus ATCC 26934 after 48 hrs by broth microdilution technique; assay type: functional; conditions: ATCC 26934, 48 h; outline: as §1
Candida albicans [7] = assay: Antifungal activity against Candida albicans ATCC 10231 at 7.8 ug/ml after 24 hrs; assay type: functional; conditions: ATCC 10231, 24 h; outline: as §2
Cryptococcus neoformans [8] = assay: Antifungal activity against Cryptococcus neoformans ATCC 32264 at 31.2 ug/ml after 48 hrs; assay type: functional; conditions: ATCC 32264, 48 h; outline: as §3
Cryptococcus neoformans [9] = assay: Antifungal activity against Cryptococcus neoformans ATCC 32264 at 15.6 ug/ml after 48 hrs; assay type: functional; conditions: ATCC 32264, 48 h; outline: as §3
Cryptococcus neoformans [10] = assay: Antifungal activity against Cryptococcus neoformans ATCC 32264 at 3.9 ug/ml after 48 hrs; assay type: functional; conditions: ATCC 32264, 48 h; outline: as §3
Cryptococcus neoformans [11] = assay: Antifungal activity against Cryptococcus neoformans IM 983036 after 48 hrs by broth microdilution technique; assay type: functional; conditions: IM 983036, 48 h; outline: as §3
Aspergillus flavus = assay: Antifungal activity against Aspergillus flavus ATCC 9170 after 48 hrs by broth microdilution technique; assay type: functional; conditions: ATCC 9170, 48 h; outline: as §1
Cryptococcus neoformans [12] = assay: Antifungal activity against Cryptococcus neoformans ATCC 32264 after 48 hrs by broth microdilution technique; assay type: functional; conditions: ATCC 32264, 48 h; outline: as §4
Nannizzia gypsea = assay: Antifungal activity against Microsporum gypseum CCC 115 after 48 hrs by broth microdilution technique; assay type: functional; conditions: CCC 115, 48 h; outline: as §1
Candida albicans [13] = assay: Antifungal activity against Candida albicans CCC 130 after 24 hrs by broth microdilution technique; conditions: CCC 130, 24 h
Candida albicans [14] = assay: Antifungal activity against Candida albicans CCC 126 after 48 hrs by broth microdilution technique; assay type: functional; conditions: CCC 126, 48 h
Candida albicans [15] = assay: Antifungal activity against Candida albicans CCC 125 after 48 hrs by broth microdilution technique; assay type: functional; conditions: CCC 125, 48 h
Candida albicans [16] = assay: Antifungal activity against Candida albicans ATCC 10231 after 48 hrs by broth microdilution technique; assay type: functional; conditions: ATCC 10231, 48 h; outline: as §4
Candida albicans [17] = assay: Antifungal activity against Candida albicans CCC 129 after 48 hrs by broth microdilution technique; assay type: functional; conditions: CCC 129, 48 h
Cryptococcus neoformans [18] = assay: Antifungal activity against Cryptococcus neoformans IM 972724 after 48 hrs by broth microdilution technique; assay type: functional; conditions: IM 972724, 48 h; outline: as §3
Candida parapsilosis = assay: Antifungal activity against Candida parapsilosis CCC 124 after 48 hrs by broth microdilution technique; assay type: functional; conditions: Lodderomyces parapsilosis, CCC 124, 48 h
Candida albicans [19] = assay: Antifungal activity against Candida albicans ATCC 10231 at 31.2 ug/ml after 24 hrs; assay type: functional; conditions: ATCC 10231, 24 h; outline: as §2
Cryptococcus neoformans [20] = assay: Antifungal activity against Cryptococcus neoformans IM 00319 after 48 hrs by broth microdilution technique; assay type: functional; conditions: IM 00319, 48 h; outline: as §3
Cryptococcus neoformans [21] = assay: Antifungal activity against Cryptococcus neoformans IM 972751 after 48 hrs by broth microdilution technique; assay type: functional; conditions: IM 972751, 48 h; outline: as §3
Cryptococcus neoformans [22] = assay: Antifungal activity against Cryptococcus neoformans IM 042074 after 48 hrs by broth microdilution technique; assay type: functional; conditions: IM 042074, 48 h; outline: as §3

Question: What does the source list for `CCc1ccc2nc(-c3ccccn3)ccc2c1`?
Answer: MIC50 (Candida albicans [1]): 31.2 µg/mL (≈ 133 µM); MIC80 (Candida albicans [1]): 62.5 µg/mL (≈ 267 µM); MIC50 (Candida tropicalis): 15.6 µg/mL (≈ 66.6 µM); MIC80 (Candida tropicalis): 31.2 µg/mL (≈ 133 µM); MFC [2]: 62 µg/mL (≈ 265 µM); MIC [2]: 62 µg/mL (≈ 265 µM); MIC50 (Candida albicans [3]): 62.5 µg/mL (≈ 267 µM); MIC80 (Candida albicans [3]): 62.5 µg/mL (≈ 267 µM); inhibition at 15.6 µg/mL (Candida albicans [4]): 80%; MIC50 (Nakaseomyces glabratus): 62.5 µg/mL (≈ 267 µM); MIC80 (Nakaseomyces glabratus): 62.5 µg/mL (≈ 267 µM); MFC (Trichophyton rubrum): 62 µg/mL (≈ 265 µM); MIC (Trichophyton rubrum): 62 µg/mL (≈ 265 µM); MIC80 (Candida albicans [5]): 62.5 µg/mL (≈ 267 µM); MIC50 (Cryptococcus neoformans [6]): 3.9 µg/mL (≈ 16.6 µM); MIC80 (Cryptococcus neoformans [6]): 7.8 µg/mL (≈ 33.3 µM); MFC (Saccharomyces cerevisiae): 250 µg/mL (≈ 1070 µM); MIC (Saccharomyces cerevisiae): 62 µg/mL (≈ 265 µM); MIC50 (Pichia kudriavzevii): 31.2 µg/mL (≈ 133 µM); MIC80 (Pichia kudriavzevii): 62.5 µg/mL (≈ 267 µM); MFC (Aspergillus niger): > 250 µg/mL; MIC (Aspergillus niger): 250 µg/mL (≈ 1070 µM); MFC (Aspergillus fumigatus): 125 µg/mL (≈ 533 µM); MIC (Aspergillus fumigatus): 62 µg/mL (≈ 265 µM); inhibition at 7.8 µg/mL (Candida albicans [7]): 50%; inhibition at 31.2 µg/mL (Cryptococcus neoformans [8]): 80%; inhibition at 15.6 µg/mL (Cryptococcus neoformans [9]): 80%; inhibition at 3.9 µg/mL (Cryptococcus neoformans [10]): 50%; MIC50 (Cryptococcus neoformans [11]): 3.9 µg/mL (≈ 16.6 µM); MIC80 (Cryptococcus neoformans [11]): 7.8 µg/mL (≈ 33.3 µM); MFC (Aspergillus flavus): 125 µg/mL (≈ 533 µM); MIC (Aspergillus flavus): 62 µg/mL (≈ 265 µM); MFC (Cryptococcus neoformans [12]): 125 µg/mL (≈ 533 µM); MIC (Cryptococcus neoformans [12]): 31 µg/mL (≈ 132 µM); MIC50 (Cryptococcus neoformans [12]): 3.9 µg/mL (≈ 16.6 µM); MIC80 (Cryptococcus neoformans [12]): 15.6 µg/mL (≈ 66.6 µM); MFC (Nannizzia gypsea): 62 µg/mL (≈ 265 µM); MIC (Nannizzia gypsea): 62 µg/mL (≈ 265 µM); MIC50 (Candida albicans [13]): 31.2 µg/mL (≈ 133 µM); MIC50 (Candida albicans [14]): 15.6 µg/mL (≈ 66.6 µM); MIC80 (Candida albicans [14]): 31.2 µg/mL (≈ 133 µM); MIC50 (Candida albicans [15]): 62.5 µg/mL (≈ 267 µM); MIC80 (Candida albicans [15]): 125 µg/mL (≈ 533 µM); MFC (Candida albicans [16]): 250 µg/mL (≈ 1070 µM); MIC (Candida albicans [16]): 62 µg/mL (≈ 265 µM); MIC50 (Candida albicans [16]): 7.8 µg/mL (≈ 33.3 µM); MIC80 (Candida albicans [16]): 15.6 µg/mL (≈ 66.6 µM); MIC50 (Candida albicans [17]): 31.2 µg/mL (≈ 133 µM); MIC80 (Candida albicans [17]): 62.5 µg/mL (≈ 267 µM); MIC50 (Cryptococcus neoformans [18]): 3.9 µg/mL (≈ 16.6 µM); MIC80 (Cryptococcus neoformans [18]): 7.8 µg/mL (≈ 33.3 µM); MIC50 (Candida parapsilosis): 15.6 µg/mL (≈ 66.6 µM); MIC80 (Candida parapsilosis): 31.2 µg/mL (≈ 133 µM); inhibition at 31.2 µg/mL (Candida albicans [19]): 80%; MIC50 (Cryptococcus neoformans [20]): 7.8 µg/mL (≈ 33.3 µM); MIC80 (Cryptococcus neoformans [20]): 15.6 µg/mL (≈ 66.6 µM); MIC50 (Cryptococcus neoformans [21]): 3.9 µg/mL (≈ 16.6 µM); MIC80 (Cryptococcus neoformans [21]): 15.6 µg/mL (≈ 66.6 µM); MIC50 (Cryptococcus neoformans [22]): 3.9 µg/mL (≈ 16.6 µM); MIC80 (Cryptococcus neoformans [22]): 7.8 µg/mL (≈ 33.3 µM)
